Experimental data published in ChEMBL document CHEMBL2062373, “Discovery of pyrroloaminopyrazoles as novel PAK inhibitors” (J Med Chem, 2012).
In brackets after ≈: the same amount, converted by molar mass.

How the values were obtained:
[1] = Oral bioavailability in rat at 10 mg/kg; format: ADME, organism-based; settings: in vivo
[2] = Metabolic stability in human liver microsomes assessed as extraction ratio; format: ADME, Microsome; settings: read-out: ERH
[3] = Volume of distribution at steady state in rat at 5 mg/kg, iv and 10 mg/kg, po; format: ADME, organism-based; settings: in vivo, read-out: Vdss
[4] = Half life in rat at 5 mg/kg, iv and 10 mg/kg, po; format: ADME, organism-based; settings: in vivo
[5] = Octanol/buffer partition coefficient, log D of the compound at pH 7.4; format: physicochemical
[6] = Efflux ratio of permeability from basolateral to apical side over apical to basolateral side in human Caco2 cells; format: ADME, cell-based; settings: Caco-2
[7] = Clearance in rat at 5 mg/kg, iv and 10 mg/kg, po; format: ADME, organism-based; settings: in vivo
[8] = target: T1, Serine/threonine-protein kinase PAK 4 (Homo sapiens, UniProt O96013); assay: Inhibition of PAK4
[9] = target: T1, Serine/threonine-protein kinase PAK 4; assay: Inhibition of PAK4-mediated GEF-H1 phosphorylation at Ser810 by cell based assay
Mus musculus [10] = assay: Free dug level in mouse xenografted with human M24 cells at 7.5 mg/kg, po BID for 15 days; format: ADME, organism-based; design: dose 7.5 mg/kg, route oral; settings: in vivo, 360 h
In short: (§1)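 The read-out is free drug exposure, reported as unbound average concentration (free Cave) in nM. It was obtained from mice dosed orally at the stated regimen, sid or bid, during the xenograft efficacy study.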

Mus musculus [11] = assay: Free dug level in mouse xenografted with human M24 cells at 15 mg/kg, po BID for 15 days; format: ADME, organism-based; design: dose 15 mg/kg, route oral; settings: in vivo, 360 h; in short: as §1
[12] = target: Cyclin-dependent kinase 7 (Homo sapiens) (UniProt P50613); assay: Inhibition of cdk7 at 1000 nM
[13] = Antitumor activity against human M24 cells xenografted in mouse assessed as tumor growth inhibition at 15 mg/kg, po BID for 15 days; format: functional; settings: M24, 360 h, read-out: TGI
Homo sapiens [14] = species: Homo sapiens; assay: Inhibition of RSK at 1000 nM
[15] = Antitumor activity against human M24 cells xenografted in mouse assessed as tumor growth inhibition at 7.5 mg/kg, po BID for 15 days; format: functional; settings: M24, 360 h, read-out: TGI
[16] = target: T2, Lymphokine-activated killer T-cell-originated protein kinase (Homo sapiens) (UniProt Q96KB5); assay: Inhibition of PBK at 1000 nM
T2 sequence (whole entry): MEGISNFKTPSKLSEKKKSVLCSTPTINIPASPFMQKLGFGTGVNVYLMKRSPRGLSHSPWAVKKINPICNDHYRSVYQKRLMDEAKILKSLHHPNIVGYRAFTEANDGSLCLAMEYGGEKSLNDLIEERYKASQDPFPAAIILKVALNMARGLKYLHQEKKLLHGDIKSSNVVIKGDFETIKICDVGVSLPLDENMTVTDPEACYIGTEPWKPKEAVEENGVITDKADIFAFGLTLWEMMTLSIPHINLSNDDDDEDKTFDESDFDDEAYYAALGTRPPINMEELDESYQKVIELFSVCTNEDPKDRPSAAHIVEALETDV

[17] = target: Serine/threonine-protein kinase MARK1 (Homo sapiens, UniProt Q9P0L2); assay: Inhibition of MARK at 1000 nM
[18] = target: AMP-activated protein kinase, AMPK (Homo sapiens) (UniProt P54646+O43741+P54619+Q9UGJ0+Q9Y478+Q13131+Q9UGI9); assay: Inhibition of AMPK at 1000 nM; format: protein-complex assay
[19] = target: Glycogen synthase kinase-3 beta (Homo sapiens, UniProt P49841); assay: Inhibition of GSK3beta at 1000 nM
Homo sapiens [20] = species: Homo sapiens; assay: Inhibition of PKA at 1000 nM
[21] = target: Serine/threonine-protein kinase 26 (Homo sapiens) (UniProt Q9P289); assay: Inhibition of MST4 at 1000 nM
[22] = target: Mitogen-activated protein kinase 1 (Homo sapiens, UniProt P28482); assay: Inhibition of Erk2 at 1000 nM
[23] = target: T3, Cyclin-dependent kinase 2 (Homo sapiens, UniProt P24941)
[24] = Aqueous solubility of the compound; format: physicochemical; settings: buffer
Mus musculus [25] = assay: Down regulation of GEF-H1 phosphorylation in human HCT116 cells xenografted in mouse tumor at 80 mg/kg/day, sc administered via continuous infusion measured after 18 hrs; format: functional, HCT-116; settings: route subcutaneous
In short: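 Tumour-bearing mice received drug by continuous infusion from an implanted subcutaneous pump at 80 mg/kg/day. Tumours were taken at 18 h and pGEF-H1 levels were measured. Downregulation is expressed as percent reduction.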

[26] = target: T3, Cyclin-dependent kinase 2; assay: Inhibition of CDK2 at 1 uM
[27] = Metabolic stability of the compound in human liver microsomes assessed as compound remaining after 30 mins; format: ADME, Microsome; settings: read-out: Stability
Mus musculus [28] = assay: Free dug level in mouse xenografted with human HCT116 cells at 25 mg/kg, po BID for 15 days; format: ADME, organism-based, HCT-116; design: dose 25 mg/kg, route oral; settings: in vivo, 360 h; in short: as §1
HCT-116 [29] = assay: Antitumor activity against human HCT116 cells xenografted in mouse assessed as tumor growth inhibition at 25 mg/kg, po BID for 15 days; format: functional; settings: HCT-116, 360 h, read-out: TGI
HCT-116 [30] = assay: Antitumor activity against human HCT116 cells xenografted in mouse assessed as tumor growth inhibition at 50 mg/kg, po SID for 15 days; format: functional; settings: HCT-116, 360 h, read-out: TGI
Mus musculus [31] = assay: Free dug level in mouse xenografted with human HCT116 cells at 50 mg/kg, po SID for 15 days; format: ADME, organism-based, HCT-116; design: dose 50 mg/kg, route oral; settings: in vivo, 360 h; in short: as §1

T1 sequence (O96013 whole entry): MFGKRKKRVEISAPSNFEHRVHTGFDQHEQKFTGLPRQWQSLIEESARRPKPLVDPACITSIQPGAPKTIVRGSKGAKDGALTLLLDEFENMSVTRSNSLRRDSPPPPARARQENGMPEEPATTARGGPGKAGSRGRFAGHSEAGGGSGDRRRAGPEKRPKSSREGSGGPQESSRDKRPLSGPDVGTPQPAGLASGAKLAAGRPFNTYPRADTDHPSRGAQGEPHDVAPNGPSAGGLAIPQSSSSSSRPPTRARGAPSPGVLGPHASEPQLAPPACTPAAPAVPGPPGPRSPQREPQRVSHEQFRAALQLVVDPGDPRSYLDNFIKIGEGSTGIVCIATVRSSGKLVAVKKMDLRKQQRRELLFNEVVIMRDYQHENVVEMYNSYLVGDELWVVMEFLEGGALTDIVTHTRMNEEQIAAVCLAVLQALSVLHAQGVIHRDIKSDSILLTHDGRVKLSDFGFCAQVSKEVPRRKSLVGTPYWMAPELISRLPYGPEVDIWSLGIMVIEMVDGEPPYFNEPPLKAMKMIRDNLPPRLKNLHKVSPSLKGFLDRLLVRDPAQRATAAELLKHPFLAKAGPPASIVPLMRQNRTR
Sequence of Mitogen-activated protein kinase 1 (P28482 whole entry): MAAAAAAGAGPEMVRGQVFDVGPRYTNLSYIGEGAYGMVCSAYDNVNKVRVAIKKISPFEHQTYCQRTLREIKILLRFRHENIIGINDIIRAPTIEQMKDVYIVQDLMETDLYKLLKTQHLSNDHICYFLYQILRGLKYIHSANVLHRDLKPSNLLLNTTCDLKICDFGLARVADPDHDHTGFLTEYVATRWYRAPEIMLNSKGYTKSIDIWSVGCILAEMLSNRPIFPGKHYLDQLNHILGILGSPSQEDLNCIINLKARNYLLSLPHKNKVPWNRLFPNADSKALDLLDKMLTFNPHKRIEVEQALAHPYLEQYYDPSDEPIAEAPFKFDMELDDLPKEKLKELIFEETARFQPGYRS
Sequence of Serine/threonine-protein kinase 26 (Homo sapiens) (Q9P289 2-416 limits assumed): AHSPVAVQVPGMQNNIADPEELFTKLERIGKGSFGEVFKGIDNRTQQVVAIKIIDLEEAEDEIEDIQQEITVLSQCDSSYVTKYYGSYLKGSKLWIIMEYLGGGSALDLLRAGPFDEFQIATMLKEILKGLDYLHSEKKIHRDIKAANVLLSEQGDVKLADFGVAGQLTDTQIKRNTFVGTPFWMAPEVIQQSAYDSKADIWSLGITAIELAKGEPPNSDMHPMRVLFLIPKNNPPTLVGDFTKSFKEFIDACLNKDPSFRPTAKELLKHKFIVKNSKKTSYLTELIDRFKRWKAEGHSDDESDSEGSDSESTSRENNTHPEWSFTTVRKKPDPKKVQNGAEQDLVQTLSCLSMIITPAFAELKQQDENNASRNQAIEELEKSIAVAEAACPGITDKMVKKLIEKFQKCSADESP
Sequence of Cyclin-dependent kinase 7 (Homo sapiens) (P50613 whole entry): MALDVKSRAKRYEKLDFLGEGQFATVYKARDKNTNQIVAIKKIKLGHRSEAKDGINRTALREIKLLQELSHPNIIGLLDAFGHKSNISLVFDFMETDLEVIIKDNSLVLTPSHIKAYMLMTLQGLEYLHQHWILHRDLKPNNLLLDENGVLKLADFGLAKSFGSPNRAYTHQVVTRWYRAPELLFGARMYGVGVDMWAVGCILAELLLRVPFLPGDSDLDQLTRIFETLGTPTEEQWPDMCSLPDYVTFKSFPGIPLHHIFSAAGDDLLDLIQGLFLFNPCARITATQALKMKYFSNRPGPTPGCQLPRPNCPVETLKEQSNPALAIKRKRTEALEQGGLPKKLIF
Sequence of Serine/threonine-protein kinase MARK1 (Q9P0L2 whole entry, looked up): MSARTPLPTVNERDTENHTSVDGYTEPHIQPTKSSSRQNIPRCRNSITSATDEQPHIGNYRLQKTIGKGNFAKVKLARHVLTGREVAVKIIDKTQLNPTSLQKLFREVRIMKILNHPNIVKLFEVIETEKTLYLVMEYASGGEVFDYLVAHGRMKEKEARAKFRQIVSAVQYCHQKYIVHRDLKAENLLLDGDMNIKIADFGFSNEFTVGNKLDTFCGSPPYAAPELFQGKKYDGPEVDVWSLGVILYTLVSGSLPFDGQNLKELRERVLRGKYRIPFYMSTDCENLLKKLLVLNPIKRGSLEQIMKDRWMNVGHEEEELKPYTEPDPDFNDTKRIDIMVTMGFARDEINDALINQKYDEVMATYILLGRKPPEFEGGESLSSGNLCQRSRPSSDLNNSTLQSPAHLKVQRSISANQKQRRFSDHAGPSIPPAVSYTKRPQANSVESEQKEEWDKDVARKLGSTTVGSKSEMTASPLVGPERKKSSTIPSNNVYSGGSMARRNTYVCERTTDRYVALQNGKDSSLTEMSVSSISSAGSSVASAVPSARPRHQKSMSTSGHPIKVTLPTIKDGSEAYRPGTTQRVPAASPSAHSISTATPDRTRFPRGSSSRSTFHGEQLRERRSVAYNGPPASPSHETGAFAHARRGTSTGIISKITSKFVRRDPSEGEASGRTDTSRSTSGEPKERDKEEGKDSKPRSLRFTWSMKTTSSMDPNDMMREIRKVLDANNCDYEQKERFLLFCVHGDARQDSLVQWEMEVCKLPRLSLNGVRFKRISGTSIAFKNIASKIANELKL
Sequence of Glycogen synthase kinase-3 beta (P49841 whole entry, looked up): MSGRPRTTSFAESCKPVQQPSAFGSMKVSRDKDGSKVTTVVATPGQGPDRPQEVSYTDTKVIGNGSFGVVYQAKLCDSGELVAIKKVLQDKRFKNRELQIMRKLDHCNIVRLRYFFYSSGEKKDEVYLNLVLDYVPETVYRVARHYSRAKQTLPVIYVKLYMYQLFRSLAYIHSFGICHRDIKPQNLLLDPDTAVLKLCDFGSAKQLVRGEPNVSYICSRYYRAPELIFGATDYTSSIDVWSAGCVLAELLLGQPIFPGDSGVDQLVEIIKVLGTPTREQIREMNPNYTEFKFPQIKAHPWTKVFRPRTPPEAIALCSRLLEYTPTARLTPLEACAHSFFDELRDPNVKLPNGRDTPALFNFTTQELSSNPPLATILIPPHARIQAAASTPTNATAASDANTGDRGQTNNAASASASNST

Row | Structure (SMILES) | bioavailability [1] [%] | hepatic extraction ratio [2] | Vd [3] [L/kg] | half-life [4] [h] | logD [5] | efflux ratio [6] | clearance [7] [mL/min/kg] | Ki [8] [nM] | EC50 ([9]; read-out: EC50) [nM] | also measured
1 | CN(C)C[C@@H](OC(=O)N1Cc2c(NC(=O)c3ccccn3)n[nH]c2C1(C)C)c1ccccc1 | 2 | 0.67 | 4.8 | 0.7 | 2.23 | 1.61 | 146 |  |  | 
2 | CN1CCN(C(=O)N2Cc3c(n[nH]c3NC(=O)c3ccccc3)C2(C)C)C(c2ccccc2)C1 (stereo unspecified) |  | 0.7 |  |  | 3.2 | 187 |  | 207 | 21 | 
3 | CN(C)C[C@@H](NC(=O)N1Cc2c(NC(=O)c3ccccc3F)n[nH]c2C1(C)C)c1ccccc1 |  | 0.38 |  |  | 2.33 | 231 |  |  |  | 
4 | CN(C)C[C@@H](OC(=O)N1Cc2c(NC(=O)C3CCCCO3)n[nH]c2C1(C)C)c1ccccc1 (mixture of isomers) |  | 1 |  |  | 2.48 | 3.6 |  |  |  | 
5 | CN(C)C[C@@H](OC(=O)N1Cc2c(NC(=O)C3(C(F)(F)F)CCC3)n[nH]c2C1(C)C)c1ccccc1 |  | 0.6 |  |  | 1.6 |  |  |  | < 1 | 
6 | CN(C)C[C@@H](OC(=O)N1Cc2c(NC(=O)C(C)(C)C(F)(F)F)n[nH]c2C1(C)C)c1ccccc1 | 45 | 0.55 | 4.3 | 1.3 | 1.61 |  | 37 |  | 1 | Drug uptake(free) (Mus musculus [10]): 13.9 nM; Drug uptake(free) (Mus musculus [11]): 31 nM; inhibition [12]: > 70%; inhibition in vivo at 15 mg/kg [13]: 87%; inhibition (Homo sapiens [14]): > 70%; inhibition in vivo at 7.5 mg/kg [15]: 67%; inhibition [16]: > 70%; inhibition [17]: > 70%; inhibition [18]: > 70%; inhibition [19]: > 70%; inhibition (Homo sapiens [20]): > 70%; inhibition [21]: > 70%; inhibition [22]: > 70%
7 | CN(C)C[C@@H](OC(=O)N1Cc2c(NC(=O)c3ccccc3)n[nH]c2C1(C)C)c1ccccc1 |  |  |  |  | 2.66 |  |  |  |  | Ki [23]: 2000 nM; solubility [24]: 434 µM (≈ 194 µg/mL)
8 | CN(C)C[C@H](c1ccccc1)N(C)C(=O)N1Cc2c(NC(=O)c3ccccc3)n[nH]c2C1(C)C |  | 0.5 |  |  | 2.68 | 53.6 |  |  |  | EC50 [9]: Not Active
9 | CN(C)C[C@@H](OC(=O)N1Cc2c(NC(=O)c3ccc(F)cc3F)n[nH]c2C1(C)C)c1ccccc1 |  | 0.9 |  |  | 2.68 | 1.17 |  |  | 15 | 
10 | CN(C)C[C@@H](NC(=O)c1ccc2[nH]nc(-c3nc4ccc(NCc5ccc(-c6ccccn6)cc5)cc4[nH]3)c2c1)c1ccccc1 |  |  |  |  |  |  |  | 2.8 |  | 
11 | CN(C)C[C@@H](NC(=O)N1Cc2c(NC(=O)c3ccccc3)n[nH]c2C1(C)C)c1ccccc1 |  | 0.39 |  |  | 1.77 | 326 |  | 30 |  | Ki [23]: 1800 nM; Activity (Mus musculus [25]): 61%; solubility [24]: 395 µM (≈ 176 µg/mL)
12 | CN1CCN(C(=O)N2Cc3c(NC(=O)c4cccc(Oc5ccccc5)c4)n[nH]c3C2(C)C)[C@@H](Cc2ccccc2)C1 |  |  |  |  | 5.45 |  |  |  | 810 | inhibition [26]: 20%; remaining at 0.5 h [27]: 2%
13 | CN(C)C[C@@H](OC(=O)N1Cc2c(NC(=O)c3ccc(F)cc3)n[nH]c2C1(C)C)c1ccccc1 | 9 | 0.7 | 6.1 | 1.1 | 2.79 | 7 | 98 | 13 | 9 | Ki [23]: 1160 nM; Drug uptake(free) (Mus musculus [28]): 25 nM; solubility [24]: 404 µM (≈ 188 µg/mL); inhibition in vivo at 25 mg/kg (HCT-116 [29]): 61%; inhibition in vivo at 50 mg/kg (HCT-116 [30]): 12%; Drug uptake(free) (Mus musculus [31]): 70 nM
14 | CN(C)C[C@@H](NC(=O)c1ccc2[nH]nc(-c3nc4ccccc4[nH]3)c2c1)c1ccccc1 |  |  |  |  | 3.6 |  |  | 6 | 12.6 | 
15 | CN(C)C[C@@H](OC(=O)N1Cc2c(NC(=O)C3CCCO3)n[nH]c2C1(C)C)c1ccccc1 (mixture of isomers) | 20 | 0.4 | 2.2 | 0.5 | 2.08 | 8.7 | 69 |  |  | 
16 | CN(C)C[C@@H](OC(=O)N1Cc2c(NC(=O)C3(C(F)(F)F)CC3)n[nH]c2C1(C)C)c1ccccc1 | 46 | 0.42 | 2.8 | 1.5 | 1.5 |  | 24.1 |  | 7 | 
